Source: ChEMBL document CHEMBL4196123, “Discovery of an Orally Bioavailable Dual PI3K/mTOR Inhibitor Based on Sulfonyl-Substituted Morpholinopyrimidines” (ACS Med Chem Lett, 2018)
pIC50: −log10 of the molar value.

Legend:
[1] = Volume of distribution at steady state in CD1 mouse at 5 mg/kg, iv by LC-MS/MS analysis; type: ADME, organism-based; conditions: in vivo, read-out: Vdss
Cytochrome P450 3A4 [2] = molecular target: T1, Cytochrome P450 3A4 (Homo sapiens, UniProt P08684); assay: Inhibition of CYP3A4 in human liver microsomes using midazolam as substrate pretreated for 5 mins followed by NADPH addition and measured after 5 mins by LC-MS analysis; type: ADME
Cytochrome P450 2C8 = Cytochrome P450 2C8 (Homo sapiens, UniProt P10632); assay: Inhibition of CYP2C8 in human liver microsomes using paclitaxel as substrate pretreated for 5 mins followed by NADPH addition and measured after 10 mins by LC-MS analysis; type: ADME
[3] = molecular target: PI3-kinase p110-delta/p85-alpha (Homo sapiens, UniProt O00329); assay: Inhibition of recombinant human full-length N-terminal His6-tagged p110delta/recombinant human full length p85alpha expressed in baculovirus infected Sf21 insect cells using PIP2 as substrate measured after 1 hr by Alexa633 Tracer-based fluorescence polarization assay
[4] = molecular target: PI3-kinase p110-alpha/p85-alpha (Homo sapiens, UniProt P42336, E545K); assay: Inhibition of recombinant human His-tagged p85alpha/p110alpha E545K mutant expressed in insect cells
[5] = Oral bioavailability in CD1 mouse at 10 mg/kg administered via gavage by LC-MS/MS analysis; type: ADME, organism-based; conditions: in vivo
[6] = Efflux ratio of apparent permeability from basolateral to apical side over apical to basolateral side in human Caco2 cells after 90 mins by LC-MS/MS analysis; type: ADME, cell-based; conditions: Caco-2
T47D = assay: Antiproliferative activity against human T47D cells harboring PI3KCA H1047R mutant after 72 hrs by MTT assay; type: functional, cell-based
Mus musculus [7] = assay: Toxicity in Balb/c nu/nu mouse xenografted with human HT-29 cells harboring PIK3CA P449T mutant assessed as body weight loss at 7.5 mg/kg, po administered daily via gavage for 27 days relative to control; type: organism-based; conditions: in vivo, 648 h
Method in brief: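 Balb/c nu/nu mice with HT-29 xenografts (mean tumor about 240 mm³) received daily oral gavage for 27 days. Body weight change was measured and plotted over time. Mean ± SEM, n = 6.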

PI3K p110 beta/p85 alpha = PI3K p110 beta/p85 alpha (Homo sapiens, UniProt P42338); assay: Inhibition of recombinant human full-length N-terminal His6-tagged p110beta/recombinant human full length p85alpha expressed in baculovirus infected Sf21 insect cells using PIP2 as substrate measured after 1 hr by Alexa633 Tracer-based fluorescence polarization assay
[8] = Apparent permeability across apical to basolateral side in human Caco2 cells measured after 90 mins by LC-MS/MS analysis; type: ADME, cell-based; conditions: Caco-2
[9] = Half life in CD1 mouse at 5 mg/kg, iv by LC-MS/MS analysis; type: ADME, organism-based; conditions: in vivo
HT-29 [10] = assay: Antitumor activity against human HT-29 cells harboring PIK3CA P449T mutant xenografted in Balb/c nu/nu mouse assessed as tumor growth inhibition at 7.5 mg/kg, po administered daily via gavage for 27 days relative to control; type: functional; conditions: HT-29, po, 648 h, read-out: TGI
Method in brief: (§1)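 Balb/c nu/nu mice carrying HT-29 xenografts were dosed by daily oral gavage for 27 days, starting when mean tumor size was about 240 mm³; vehicle group as control. Tumor volume estimated over time, and TGI calculated after 27 days. Mean ± SEM, n = 6. Dunnett's multiple comparison test.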

[11] = molecular target: Serine/threonine-protein kinase mTOR (Homo sapiens, UniProt P42345); assay: Inhibition of recombinant human GST-tagged mTOR catalytic domain (1360 to 2549 residues) expressed in baculovirus expression system using GFP-4EBP1 as substrate measured after 1 hr by Lathascreen method
[12] = Apparent permeability across basolateral to apical side in human Caco2 cells measured after 90 mins by LC-MS/MS analysis; type: ADME, cell-based; conditions: Caco-2
[13] = Cmax in CD1 mouse at 10 mg/kg, po administered via gavage by LC-MS/MS analysis; type: ADME, organism-based; parameters: dose 10 mg/kg, route oral; conditions: in vivo
[14] = Clearance in CD1 mouse at 5 mg/kg, iv by LC-MS/MS analysis; type: ADME, organism-based; conditions: in vivo
Mus musculus [15] = assay: Toxicity in Balb/c nu/nu mouse xenografted with human HT-29 cells harboring PIK3CA P449T mutant assessed as survival at 7.5 mg/kg, po administered daily via gavage for 27 days measured post last dose; type: organism-based; conditions: in vivo, 648 h
Method in brief: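 Balb/c nu/nu mice carrying HT-29 xenografts (PIK3CA P449T), dosed by daily oral gavage for 27 days starting when mean tumor size was about 240 mm³, alongside a vehicle group. Survival was recorded after the 27-day treatment. Body weight change was measured over time. n = 6 per group, mean ± SEM, Dunnett's multiple comparison test.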

Cytochrome P450 2C9 = Cytochrome P450 2C9 (Homo sapiens, UniProt P11712); assay: Inhibition of CYP2C9 in human liver microsomes using diclofenac as substrate pretreated for 5 mins followed by NADPH addition and measured after 10 mins by LC-MS analysis; type: ADME
[16] = Intrinsic clearance in human liver microsomes at […] pretreated up to 45 mins followed by NADPH addition and measured by LC-MS/MS analysis; type: ADME, microsome; conditions: read-out: CLH
Cytochrome P450 1A2 = Cytochrome P450 1A2 (Homo sapiens, UniProt P05177); assay: Inhibition of CYP1A2 in human liver microsomes using phenacetin as substrate pretreated for 5 mins followed by NADPH addition and measured after 10 mins by LC-MS analysis; type: ADME
[17] = Half life in CD1 mouse at 10 mg/kg, po administered via gavage by LC-MS/MS analysis; type: ADME, organism-based; conditions: in vivo
HT-29 [18] = assay: Antitumor activity against human HT-29 cells harboring PIK3CA P449T mutant xenografted in Balb/c nu/nu mouse assessed as tumor growth inhibition at 3.75 mg/kg, po administered daily via gavage for 27 days relative to control; type: functional; conditions: HT-29, po, 648 h, read-out: TGI; method in brief: as §1
[19] = AUClast in CD1 mouse at 5 mg/kg, iv by LC-MS/MS analysis; type: ADME, organism-based; parameters: dose 5 mg/kg, time 0 - last, route intravenous; conditions: in vivo
MCF7 = assay: Antiproliferative activity against human MCF7 cells harboring PIK3CA E545K mutant after 72 hrs by MTT assay; type: functional, cell-based; conditions: MCF7, 72 h
HUVEC = assay: Cytotoxicity against HUVEC after 72 hrs by MTT assay; type: cell-based; conditions: Homo sapiens
Cytochrome P450 3A4 [20] = molecular target: T1, Cytochrome P450 3A4; assay: Inhibition of CYP3A4 in human liver microsomes using testosterone as substrate pretreated for 5 mins followed by NADPH addition and measured after 5 mins by LC-MS analysis; type: ADME
[21] = AUClast in CD1 mouse at 10 mg/kg, po administered via gavage by LC-MS/MS analysis; type: ADME, organism-based; parameters: dose 10 mg/kg, time 0 - last, route oral; conditions: in vivo
[22] = molecular target: Voltage-gated inwardly rectifying potassium channel KCNH2 (Homo sapiens, UniProt Q12809); assay: Inhibition of recombinant human ERG expressed in CHO cells by automated whole cell patch clamp Qpatch method; type: cell-based
[23] = Intrinsic clearance in mouse liver microsomes at […] pretreated up to 45 mins followed by NADPH addition and measured by LC-MS/MS analysis; type: ADME, microsome; conditions: read-out: CLH
Cytochrome P450 2B6 = Cytochrome P450 2B6 (Homo sapiens, UniProt P20813); assay: Inhibition of CYP2B6 in human liver microsomes using bupropion as substrate pretreated for 5 mins followed by NADPH addition and measured after 10 mins by LC-MS analysis; type: ADME
Cytochrome P450 2B6, sequence (P20813 whole entry): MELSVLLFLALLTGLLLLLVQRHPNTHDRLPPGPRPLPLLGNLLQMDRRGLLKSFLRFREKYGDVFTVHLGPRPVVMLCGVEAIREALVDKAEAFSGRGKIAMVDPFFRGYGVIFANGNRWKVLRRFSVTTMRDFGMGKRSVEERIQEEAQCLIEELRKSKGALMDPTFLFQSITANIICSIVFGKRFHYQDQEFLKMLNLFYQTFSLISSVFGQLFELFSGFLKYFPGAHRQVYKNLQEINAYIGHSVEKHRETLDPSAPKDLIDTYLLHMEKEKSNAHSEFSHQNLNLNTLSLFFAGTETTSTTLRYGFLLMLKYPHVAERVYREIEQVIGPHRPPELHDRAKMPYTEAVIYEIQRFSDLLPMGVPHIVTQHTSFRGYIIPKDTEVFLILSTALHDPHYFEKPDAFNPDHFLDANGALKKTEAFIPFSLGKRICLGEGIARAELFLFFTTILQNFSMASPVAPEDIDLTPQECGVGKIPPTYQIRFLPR

T1 sequence (P08684 whole entry): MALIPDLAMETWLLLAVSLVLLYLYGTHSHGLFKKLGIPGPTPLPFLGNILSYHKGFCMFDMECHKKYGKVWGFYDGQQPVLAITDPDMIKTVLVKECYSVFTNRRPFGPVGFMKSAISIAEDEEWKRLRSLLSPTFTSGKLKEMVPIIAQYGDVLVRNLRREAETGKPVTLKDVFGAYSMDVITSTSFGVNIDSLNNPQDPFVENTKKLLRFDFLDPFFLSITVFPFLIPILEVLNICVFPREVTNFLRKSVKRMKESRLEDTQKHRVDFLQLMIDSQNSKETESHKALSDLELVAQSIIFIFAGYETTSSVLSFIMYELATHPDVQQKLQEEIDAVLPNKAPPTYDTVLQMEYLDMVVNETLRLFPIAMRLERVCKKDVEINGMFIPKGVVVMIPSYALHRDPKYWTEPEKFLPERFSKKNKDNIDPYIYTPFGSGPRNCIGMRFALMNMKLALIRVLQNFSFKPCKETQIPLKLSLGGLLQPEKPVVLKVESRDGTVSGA
Cytochrome P450 1A2, sequence (P05177 whole entry): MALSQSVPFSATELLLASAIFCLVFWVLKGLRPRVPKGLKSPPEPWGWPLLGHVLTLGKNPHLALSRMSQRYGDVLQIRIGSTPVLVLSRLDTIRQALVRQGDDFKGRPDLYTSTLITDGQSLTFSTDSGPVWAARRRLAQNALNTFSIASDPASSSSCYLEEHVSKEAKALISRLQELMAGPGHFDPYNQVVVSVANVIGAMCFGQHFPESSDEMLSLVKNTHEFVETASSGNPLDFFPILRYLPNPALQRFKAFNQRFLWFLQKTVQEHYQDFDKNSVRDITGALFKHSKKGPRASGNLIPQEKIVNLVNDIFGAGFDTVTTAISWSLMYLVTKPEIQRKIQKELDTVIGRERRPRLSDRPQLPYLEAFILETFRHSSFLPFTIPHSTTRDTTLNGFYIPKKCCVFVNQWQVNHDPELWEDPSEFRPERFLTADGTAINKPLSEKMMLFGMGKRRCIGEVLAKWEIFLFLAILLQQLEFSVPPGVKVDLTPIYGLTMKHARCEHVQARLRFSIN
Cytochrome P450 2C9, sequence (P11712 whole entry): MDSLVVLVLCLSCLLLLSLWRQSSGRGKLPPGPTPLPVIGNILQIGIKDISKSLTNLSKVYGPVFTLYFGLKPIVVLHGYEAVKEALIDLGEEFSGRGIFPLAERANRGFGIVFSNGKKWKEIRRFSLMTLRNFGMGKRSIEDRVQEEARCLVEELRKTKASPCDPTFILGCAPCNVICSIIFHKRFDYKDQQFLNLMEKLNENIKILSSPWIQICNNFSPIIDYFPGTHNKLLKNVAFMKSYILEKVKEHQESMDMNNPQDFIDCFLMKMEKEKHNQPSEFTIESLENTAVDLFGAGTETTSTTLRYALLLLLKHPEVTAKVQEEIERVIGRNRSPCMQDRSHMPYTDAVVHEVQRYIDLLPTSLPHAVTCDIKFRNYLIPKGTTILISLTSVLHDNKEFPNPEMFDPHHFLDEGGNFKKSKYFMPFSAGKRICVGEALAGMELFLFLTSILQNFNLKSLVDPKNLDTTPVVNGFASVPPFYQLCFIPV
PI3K p110 beta/p85 alpha, sequence (P27986 whole entry): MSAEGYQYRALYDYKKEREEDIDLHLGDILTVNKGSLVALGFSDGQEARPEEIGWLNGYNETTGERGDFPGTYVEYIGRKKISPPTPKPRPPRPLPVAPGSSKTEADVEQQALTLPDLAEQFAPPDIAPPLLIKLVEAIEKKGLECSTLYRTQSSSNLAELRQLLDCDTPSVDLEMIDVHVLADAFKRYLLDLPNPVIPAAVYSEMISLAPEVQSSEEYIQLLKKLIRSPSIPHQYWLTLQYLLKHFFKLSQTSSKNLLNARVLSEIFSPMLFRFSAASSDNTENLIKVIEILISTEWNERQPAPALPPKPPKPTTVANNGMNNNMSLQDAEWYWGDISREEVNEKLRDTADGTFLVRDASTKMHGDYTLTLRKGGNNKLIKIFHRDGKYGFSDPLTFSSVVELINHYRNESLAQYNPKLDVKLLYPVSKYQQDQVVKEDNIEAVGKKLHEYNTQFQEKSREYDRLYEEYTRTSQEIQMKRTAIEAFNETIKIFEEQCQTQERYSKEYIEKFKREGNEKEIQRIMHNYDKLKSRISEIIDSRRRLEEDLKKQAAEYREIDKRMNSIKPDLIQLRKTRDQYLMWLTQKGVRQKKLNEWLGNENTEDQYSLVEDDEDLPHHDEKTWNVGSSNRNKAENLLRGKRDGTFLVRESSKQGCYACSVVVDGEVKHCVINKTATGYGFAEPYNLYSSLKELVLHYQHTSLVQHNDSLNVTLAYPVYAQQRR
PI3K p110 beta/p85 alpha, sequence (P42338 whole entry): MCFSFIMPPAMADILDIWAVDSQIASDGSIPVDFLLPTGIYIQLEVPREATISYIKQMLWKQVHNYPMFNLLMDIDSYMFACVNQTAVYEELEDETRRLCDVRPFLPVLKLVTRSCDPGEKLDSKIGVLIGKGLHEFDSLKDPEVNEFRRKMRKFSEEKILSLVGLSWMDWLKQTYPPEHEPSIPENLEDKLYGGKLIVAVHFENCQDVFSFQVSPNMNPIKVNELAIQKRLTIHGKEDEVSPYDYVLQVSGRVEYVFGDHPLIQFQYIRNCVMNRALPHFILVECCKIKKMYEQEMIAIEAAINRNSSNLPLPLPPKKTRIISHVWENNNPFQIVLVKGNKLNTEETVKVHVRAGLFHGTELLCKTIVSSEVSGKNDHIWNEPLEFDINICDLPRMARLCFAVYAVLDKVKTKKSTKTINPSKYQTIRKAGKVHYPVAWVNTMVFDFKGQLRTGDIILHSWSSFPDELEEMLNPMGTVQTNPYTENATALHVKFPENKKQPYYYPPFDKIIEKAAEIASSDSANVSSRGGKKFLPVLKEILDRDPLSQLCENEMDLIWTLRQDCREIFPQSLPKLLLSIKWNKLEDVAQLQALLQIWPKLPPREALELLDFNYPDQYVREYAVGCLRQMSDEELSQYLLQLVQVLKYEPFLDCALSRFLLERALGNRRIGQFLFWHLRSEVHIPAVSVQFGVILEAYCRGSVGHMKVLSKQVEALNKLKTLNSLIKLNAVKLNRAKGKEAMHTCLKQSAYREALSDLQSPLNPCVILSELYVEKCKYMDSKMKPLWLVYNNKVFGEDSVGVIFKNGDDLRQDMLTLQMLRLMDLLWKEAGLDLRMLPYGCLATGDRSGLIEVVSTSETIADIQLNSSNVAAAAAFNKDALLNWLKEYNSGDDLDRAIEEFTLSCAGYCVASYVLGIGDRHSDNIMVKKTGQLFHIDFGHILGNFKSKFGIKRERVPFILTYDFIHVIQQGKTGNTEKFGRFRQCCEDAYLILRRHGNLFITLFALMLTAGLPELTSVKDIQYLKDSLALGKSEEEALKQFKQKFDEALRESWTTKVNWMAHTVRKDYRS
PI3-kinase p110-delta/p85-alpha, sequence (P27986 whole entry): as the sequence (P27986 whole entry) above
PI3-kinase p110-delta/p85-alpha, sequence (O00329 whole entry): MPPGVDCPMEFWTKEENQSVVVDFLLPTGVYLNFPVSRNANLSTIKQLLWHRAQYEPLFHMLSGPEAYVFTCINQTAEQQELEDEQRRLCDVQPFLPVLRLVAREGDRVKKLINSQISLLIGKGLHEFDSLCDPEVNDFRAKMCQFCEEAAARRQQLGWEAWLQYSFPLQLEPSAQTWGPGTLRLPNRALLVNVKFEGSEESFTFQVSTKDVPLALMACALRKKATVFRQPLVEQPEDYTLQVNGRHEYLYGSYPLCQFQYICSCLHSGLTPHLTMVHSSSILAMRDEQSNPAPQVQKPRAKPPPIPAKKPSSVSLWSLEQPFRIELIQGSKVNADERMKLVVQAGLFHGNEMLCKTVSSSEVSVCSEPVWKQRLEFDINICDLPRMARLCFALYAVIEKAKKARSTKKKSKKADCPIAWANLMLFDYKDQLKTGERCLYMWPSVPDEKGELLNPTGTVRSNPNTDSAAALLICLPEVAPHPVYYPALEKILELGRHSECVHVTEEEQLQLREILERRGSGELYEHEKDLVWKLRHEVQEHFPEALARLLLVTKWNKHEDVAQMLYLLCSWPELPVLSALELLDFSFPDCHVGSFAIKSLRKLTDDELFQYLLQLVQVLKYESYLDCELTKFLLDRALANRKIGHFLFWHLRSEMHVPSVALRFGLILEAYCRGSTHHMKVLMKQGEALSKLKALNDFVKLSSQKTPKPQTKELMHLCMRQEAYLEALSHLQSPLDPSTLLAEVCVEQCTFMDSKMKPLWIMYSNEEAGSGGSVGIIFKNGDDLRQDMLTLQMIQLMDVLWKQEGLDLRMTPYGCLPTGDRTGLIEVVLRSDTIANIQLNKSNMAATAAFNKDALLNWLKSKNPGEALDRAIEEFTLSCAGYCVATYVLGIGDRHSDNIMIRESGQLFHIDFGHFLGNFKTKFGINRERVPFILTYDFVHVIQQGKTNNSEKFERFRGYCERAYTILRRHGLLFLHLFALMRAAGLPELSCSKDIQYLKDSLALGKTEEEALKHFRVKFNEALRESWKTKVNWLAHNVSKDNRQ

Work on C[C@H]1COCCN1c1nc(-c2cnc(N)cc2F)cc(C2(S(C)(=O)=O)CC2)n1 yielded a Vd [1] of 1.4 L/kg, a pIC50 (Cytochrome P450 3A4 [2]) of under 5.00 and a pIC50 (Cytochrome P450 2C8) of under 5.00. The pIC50 [3] was 7.34, the pIC50 [4] was 7.96 and the bioavailability [5] was 94.6%. The efflux ratio at 1.5 h [6] was 0.66, the pIC50 (T47D) was 7.52 and the Activity (Mus musculus [7]) was 15%. It also gave a pIC50 (PI3K p110 beta/p85 alpha) of 6.42, a Papp A→B at 1.5 h [8] of over 10 ×10⁻⁶ cm/s and a half-life [9] of 95.4 min. For the same compound, the inhibition in vivo at 7.5 mg/kg (HT-29 [10]) was 72.9%, the pIC50 [11] was 6.73 and the Papp B→A at 1.5 h [12] was over 10 ×10⁻⁶ cm/s. For the same compound, the Cmax [13] was 2980 ng/mL, the clearance [14] was 15.2 mL/min/kg and the Activity (Mus musculus [15]) was “Non-Toxic”. The pIC50 (Cytochrome P450 2C9) was under 5.00, the CLint scaled [16] was 5 to 16 mL/min/kg and the pIC50 (Cytochrome P450 1A2) was under 5.00. For the same compound, the half-life [17] was 172 min, the inhibition in vivo at 3.75 mg/kg (HT-29 [18]) was 54.4% and the AUC(0-t) [19] was 5440 ng·h/mL. The pIC50 (MCF7) was 7.96, the pIC50 (HUVEC) was 6.97 and the pIC50 (Cytochrome P450 3A4 [20]) was under 5.00. The AUC(0-t) [21] was 10400 ng·h/mL, the pIC50 [22] was under 4.52 and the CLint scaled [23] was 40 to 140 mL/min/kg. It also gave a pIC50 (Cytochrome P450 2B6) of under 5.00.
